ChEMBL document CHEMBL4402581, “Monohydrazone Based G-Quadruplex Selective Ligands Induce DNA Damage and Genome Instability in Human Cancer Cells” (J Med Chem, 2020)
Active and inactive are the calls of the source. No cut-off for these calls is given here.

Tests used:
[1] = test system: U2OS; assay: Cytotoxicity against human U2OS cells assessed as reduction in cell viability incubated for 1 hr followed by 48 hrs of recovery in drug free medium by MTT assay; assay type: functional, cell-based
How it was run: (§1)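 Cells grown in DMEM with 10% FBS and 1% glutamine at 37 °C, 5% CO2, and seeded 25 × 10^4 per well. Treatment began 24 h after seeding and lasted 1 or 24 h, followed by 48 h in drug-free medium. MTT was added for 1 h at 37 °C, then DMSO solubilization and absorbance at 595 nm. IC50 came from linear regression; two independent experiments, each in triplicate.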

[2] = test system: Quadruplex DNA; assay: Stabilization of c-Myc G4 quadruplex DNA assessed as change in melting temperature at 10 mol.equiv by circular dichroism melting assay; assay type: nucleic-acid assay
How it was run: (§2)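 CD melting from 20 to 100 °C at 1 °C/min, monitored at 264 nm (c-Kit1, c-Kit2, c-Myc, Tel23-p), 287 nm (Tel23-h) or 280 nm (hairpin). Ligand was at 10 mol equiv with folded DNA (15 μM G4, 30 μM hairpin). ΔTm is Tm with ligand minus Tm without, from curve fits, averaged over triplicates.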

[3] = test system: Quadruplex DNA; assay: Stabilization of G4 quadruplex DNA in human U2OS cells assessed as increase in number of G4 foci at 2 uM incubated for 24 hrs by immunofluorescence microscopy; assay type: cell-based
[4] = test system: Quadruplex DNA; assay: Binding affinity at FAM/TAMRA-tagged c-Kit2 G4 quadruplex DNA assessed as melting temperature at 2 uM in presence of 25 fold excess duplex DNA by FRET melting assay (reference value: 69.7 +/- 0.3 degreeC); assay type: nucleic-acid assay
How it was run: (§3)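 Dual FAM/TAMRA-labelled oligos (0.2 μM) in 20 mM K phosphate pH 7.0 with 5 mM KCl, annealed 90 °C 5 min, slow-cooled overnight, held 4 °C 24 h. The Tel21 parallel form was annealed at high DNA concentration. Ligand 2 μM. Unlabelled ds12 duplex competitor at 0, 5 or 10 μM final. Tm was read from FRET melting curves.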

[5] = test system: Quadruplex DNA; assay: Stabilization of human Tel23 G4 quadruplex DNA assessed as change in melting temperature at 10 mol.equiv by circular dichroism melting assay; assay type: nucleic-acid assay; how it was run: as §2
[6] = test system: Quadruplex DNA; assay: Stabilization of parallel Tel23 G4 quadruplex DNA assessed as change in melting temperature at 10 mol.equiv by circular dichroism melting assay; assay type: nucleic-acid assay; how it was run: as §2
[7] = test system: Quadruplex DNA; assay: Effect on c-Myc G4 quadruplex DNA architecture at 10 mol.equiv by circular dichroism spectral analysis; assay type: nucleic-acid assay
How it was run: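 CD spectra of 15 μM G4s or 30 μM hairpin in 20 mM K phosphate pH 7.0 with 5 mM KCl, after annealing. Recorded at 20 °C over 230–360 nm, three scans averaged, buffer baseline subtracted. Ligand was added at 10 mol equiv to the folded DNA from a 10 mM DMSO stock.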

[8] = test system: HeLa; assay: Cytotoxicity against human HeLa cells assessed as reduction in cell viability incubated for 24 hrs followed by 48 hrs of recovery in drug free medium by MTT assay; assay type: functional, cell-based; how it was run: as §1
[9] = test system: Quadruplex DNA; assay: Binding affinity at FAM/TAMRA-tagged parallel Tel21 G4 quadruplex DNA assessed as melting temperature at 2 uM in presence of 50 fold excess duplex DNA by FRET melting assay (reference value: 55.4 +/- 0.2 degreeC); assay type: nucleic-acid assay; how it was run: as §3
[10] = test system: Quadruplex DNA; assay: Stabilization of c-Kit2 G4 quadruplex DNA assessed as change in melting temperature at 10 mol.equiv by circular dichroism melting assay; assay type: nucleic-acid assay; how it was run: as §2
[11] = molecular target: Quadruplex DNA; assay: Displacement of Thiazole orange from c-Kit2 G4 quadruplex DNA incubated for 3 mins by spectrofluorimetry; assay type: nucleic-acid assay
How it was run: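 Pre-folded DNA (0.25 μM) in K phosphate/KCl buffer was mixed with thiazole orange: 0.50 μM for G4s, 0.75 μM for duplex. Ligand was added stepwise from 0.5 to 10 equiv, with 3 min equilibration at 20 °C after each addition. Excitation 495 nm; emission read at 543 nm. Displacement % = 100 − (F/F0 × 100). DC50 is the concentration giving 50% displacement.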

Activity [2]: Active
Tm [4]: 76.4 °C
ΔTm [5]: < 2 °C
Activity [6]: Active
Activity [7]: inactive
Tm [9]: 68.1 °C
Activity [10]: Active
DC50 [11]: 7.8 µM
Compound: CC(C)(C)c1cc(/C=N/NC(=N)N)c(O)c(/C=C2/C(=O)Nc3c2ccc2ccccc32)c1.Cl
IC50 [1]: 12.5 µM
Activity [3]: Active
IC50 [8]: 0.75 µM
